# Test results reported in publication PMC4659844 (Clinical Drug Investigation, 2015).
# Like-named read-outs stand apart in the source and are kept apart here.
# Experiments:
# [1] = system: healthy Japanese subjects; test: Safety and tolerability; format: in vivo, human
# How it was run: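 Double-blind, placebo-controlled single 30-min IV infusion (300 ml, in 5 % dextrose with sterile water) of test compound or placebo. Groups: 500 mg, 5 active/1 placebo; 1000 mg, 10 active/2 placebo. Safety was assessed by physical examination, chemistry, hematology, urinalysis, heart rate, blood pressure, respiratory rate, oral temperature, and monitoring of concomitant medications and adverse events, queried on all study days with non-leading questions.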
# [2] = format: in vivo, human; details: for percentage of total exposure (AUC0–∞) after 7 days / percentage of total exposure (AUC0–∞) after 14 days: based on mean partial AUCs
# cytochrome P450 (CYP) = details: background statement, no reference given; cited from earlier work
# [3] = cited from earlier work
# QTc = details: cited from earlier work
# [4] = 500 mg and 1000 mg single IV infusion, range of the two dose means
# [5] = 500 mg single IV infusion, healthy Japanese subjects, range of subjects, n = 5
# [6] = 1000 mg single IV infusion, healthy Japanese subjects, range of subjects, n = 10
smiles,measurement,setting,value
CN[C@H]1C(=O)N[C@@H]2Cc3ccc(cc3)Oc3cc4cc(c3O[C@@H]3O[C@H](C(=O)O)[C@@H](O)[C@H](O)[C@H]3NC(=O)CCCCCCCCC(C)C)Oc3ccc(cc3Cl)[C@@H](O)[C@@H]3NC(=O)[C@H](NC(=O)[C@@H]4NC(=O)[C@@H](NC2=O)c2cc(cc(O)c2Cl)Oc2cc1ccc2O)c1ccc(O)c(c1)-c1c(O[C@H]2O[C@H](CO)[C@@H](O)[C@H](O)[C@@H]2O)cc(O)cc1[C@@H](C(=O)NCCCN(C)C)NC3=O [Dalbavancin],tolerability,"[1]; 500 mg and 1000 mg as single 30-min infusions, healthy Japanese subjects",well tolerated
same,"serious adverse events, deaths, discontinuations due to a TEAE","[1]; 500 mg and 1000 mg single IV infusion, healthy Japanese subjects",no serious adverse event occurred
same,investigator-assessed relation of dizziness to study medication,[1]; 500 mg dose group,unlikely to be related
same,investigator-assessed relation of dyspepsia to study medication,[1]; 500 mg dose group,not related
same,investigator-assessed relation of rash and diarrhea to study medication,[1]; 1000 mg dose group,possibly related
same,"subjects with at least one TEAE, percentage","[1]; Dalbavancin 500 mg single IV infusion, N = 5",40%
same,"subjects with at least one TEAE, percentage","[1]; Dalbavancin 1000 mg single IV infusion, N = 10",30%
same,"clinical laboratory values (chemistry, hematology, urinalysis)","[1]; any dose group, change from baseline","No clinically relevant, abnormal laboratory values were reported"
same,intensity of TEAEs,"[1]; subjects receiving dalbavancin in both dose groups (500 mg, 1000 mg)",mild intensity
same,mean CL across two dose concentrations,[2]; [4],40.5 to 42.2 mL/h
same,mean Vd across two dose concentrations,[2]; [4],"11,301 to 12,182 ml"
same,percentage of total exposure (AUC0–∞) after 7 days,[2]; 500 mg single IV infusion,approximately 47%
same,percentage of total exposure (AUC0–∞) after 14 days,[2]; 500 mg single IV infusion,~70%
same,mean AUC%extrap (percentage of AUC0–∞ obtained by extrapolation),"[2]; 500 mg single IV infusion, healthy Japanese subjects",9.83%
same,"Vd, range",[2]; [5],"11,412–14,205 ml"
same,"terminal phase t1/2, range",[2]; [5],182 to 240 h
same,percentage of total exposure (AUC0–∞) after 7 days,[2]; 1000 mg single IV infusion,approximately 49%
same,percentage of total exposure (AUC0–∞) after 14 days,[2]; 1000 mg single IV infusion,~73%
same,mean AUC%extrap (percentage of AUC0–∞ obtained by extrapolation),"[2]; 1000 mg single IV infusion, healthy Japanese subjects",8.34%
same,"CL, range",[2]; [6],34.8 to 45.8 mL/h
same,"Vd, range",[2]; [6],"8999–13,691 ml"
same,"terminal phase t1/2, range",[2]; [6],162 to 220 h
same,CYP oxidative metabolism,cytochrome P450 (CYP),does not undergo cytochrome P450 (CYP) oxidative metabolism
same,"substrate, inhibitor or inducer of CYP isozymes",cytochrome P450 (CYP),"is not a substrate, inhibitor or inducer of any known CYP-isozyme"
same,terminal half-life (t1/2),[3],2 weeks
same,terminal t1/2,[3]; studies with follow-up periods as long as 70 days,≤ 15.5 days
same,QTc prolongation,QTc,no evidence of QTc prolongation
